Measurements reported in ChEMBL document CHEMBL4017514, “Discovery of Novel Macrocyclic Hedgehog Pathway Inhibitors Acting by Suppressing the Gli-Mediated Transcription” (J Med Chem, 2017).
Activity calls are given as the source filed them. The rule behind the calls is not given here.

Legend:
Mus musculus [1] = organism: Mus musculus; assay: Inhibition of hedgehog signaling pathway in mouse Ptch+/- p53-/- medulloblastoma cells assessed as reduction in GLI1 mRNA expression at 5 uM by RT-qPCR analysis
How it was run: (§1)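 ptch+/−;p53−/− medulloblastoma cells kept in Neurobasal A/B-27 medium with EGF and bFGF, then treated. Gli1 and ptch1 mRNA measured by RT-qPCR. Data given as mean ± SD.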

[2] = Inhibition of hedgehog signaling pathway in mouse Light2 cells in Shh conditioned medium by Gli-luciferase reporter gene assay; format: cell-based; conditions: Mus musculus
How it was run: (§2)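 Light II cells (NIH-3T3 stably transfected with Gli-responsive firefly luciferase and Renilla expression vector) stimulated with ShhN conditioned medium. This medium was collected from ShhN-transfected HEK293 cells kept in 0.1% FBS. Firefly luciferase normalized to Renilla. IC50 given as mean ± SD (nM) from three separate experiments.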

[3] = Inhibition of hedgehog signaling pathway in mouse C3H10T1/2 cells assessed as inhibition of hedgehog-induced cell differentiation after 48 hrs by luminescence assay; format: cell-based; conditions: C3H 10T1/2, 48 h
Mus musculus [4] = organism: Mus musculus; assay: Inhibition of hedgehog signaling pathway in mouse Light2 cells in Shh conditioned medium at 1 uM by Gli-luciferase reporter gene assay relative to control; format: cell-based
Mus musculus [5] = organism: Mus musculus; assay: Inhibition of hedgehog signaling pathway in mouse Ptch+/- p53-/- medulloblastoma cells assessed as reduction in ptch1 mRNA expression at 5 uM by RT-qPCR analysis; how it was run: as §1
Homo sapiens [6] = organism: Homo sapiens; assay: Inhibition of TNFalpha-induced NFkappaB activation in HEK293 cells at 20 uM after 24 hrs by dual luciferase reporter gene assay; format: cell-based; conditions: 1 uM, in the assay text read “1 uM” for “20 uM”
How it was run: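 HEK293 cells carrying NF-κB firefly reporter plus Renilla, stimulated with TNF-α and treated for 24 h. Cells lysed for dual luciferase assay, firefly signal normalized to Renilla. Data given as mean ± SD.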

Mus musculus [7] = organism: Mus musculus; assay: Inhibition of hedgehog signaling pathway in mouse NIH/3T3 cells harboring sufu shRNA assessed as downregulation of Gli1 mRNA expression at 1 uM by RT-qPCR analysis; format: cell-based
How it was run: (§3)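 Sufu expression in NIH-3T3 cells was reduced by lentivirus carrying Sufu shRNA. Knockdown was checked by immunoblot of Sufu, with GAPDH as loading control, in lysates made in Tris pH 7.4/NaCl/NP-40 buffer with protease and phosphatase inhibitors. Gli1 and ptch1 mRNA were then measured in the knockdown cells by RT-qPCR.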

Mus musculus [8] = organism: Mus musculus; assay: Inhibition of hedgehog signaling pathway in mouse NIH/3T3 cells harboring sufu shRNA assessed as downregulation of ptch1 mRNA expression at 1 uM by RT-qPCR analysis; format: cell-based; how it was run: as §3
Homo sapiens [9] = organism: Homo sapiens; assay: Inhibition of PGE2-stimulated TCF/LEF activity in human LS174T cells at 20 uM measured after 6 hrs by dual luciferase reporter gene assay; format: cell-based
How it was run: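 LS174T cells carrying TCF/LEF reporter, stimulated with PGE2 and treated for 6 h. Dual luciferase read-out, firefly normalized to Renilla. Data given as mean ± SD.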

KB = assay: Cytotoxicity against human KB cells; format: cell-based
[10] = Inhibition of hedgehog signaling pathway in mouse Shh Light2 cells harboring Gli2 plasmid assessed as reduction in Gli2-mediated transcriptional activity by luciferase reporter gene assay; format: cell-based
[11] = Inhibition of hedgehog signaling pathway in mouse Light2 cells harboring Smo W535L mutant after 36 hrs by Gli luciferase activity; format: cell-based
How it was run: (§4)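 Light II cells (NIH-3T3 stably carrying Gli-responsive firefly luciferase and Renilla vector) transfected with wild-type, D473H or W535L Smo plasmid. Exposed to compound for 36 h, then dual luciferase assay with firefly/Renilla normalization. IC50 derived and given as mean ± SD.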

[12] = Antitumor activity against mouse Ptch+/- p53-/- medulloblastoma cells implanted in athymic nude mouse assessed as tumor growth inhibition at 50 mg/kg, ip bid for 15 consecutive days; format: functional; conditions: Medulloblastoma cell, read-out: TGI
How it was run: (§5)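 Spontaneous ptch+/−;p53−/− intracranial medulloblastomas passaged subcutaneously in athymic nude mice, then 1 mm3 fragments implanted in the right flank. Dosing started at 100−150 mm3 tumor volume, n = 5. Drug given ip twice daily for 15 days as a suspension in 0.5% methylcellulose, 0.2% Tween-80. Caliper volume (length × width2/2) taken twice weekly. TGI calculated on the last day from growth versus vehicle.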

[13] = Inhibition of hedgehog signaling pathway in mouse Shh Light2 cells harboring Gli1 plasmid assessed as reduction in Gli1-mediated transcriptional activity by luciferase reporter gene assay; format: cell-based
[14] = Inhibition of hedgehog signaling pathway in mouse Shh Light2 cells assessed as reduction in ShhN-induced GLI-mediated transcriptional activity by luciferase reporter gene assay; format: cell-based; how it was run: as §2
[15] = Antitumor activity against mouse Ptch+/- p53-/- medulloblastoma cells implanted in athymic nude mouse assessed as tumor growth inhibition at 25 mg/kg, ip bid for 15 consecutive days; format: functional; conditions: Medulloblastoma cell, read-out: TGI; how it was run: as §5
[16] = Inhibition of hedgehog signaling pathway in mouse Light2 cells harboring Smo D473H mutant after 36 hrs by Gli luciferase activity; format: cell-based; how it was run: as §4
[17] = Inhibition of hedgehog signaling pathway in mouse Light2 cells harboring wild type Smo after 36 hrs by Gli luciferase activity; format: cell-based; how it was run: as §4
Mus musculus [18] = assay: Toxicity in athymic nude mouse implanted with mouse Ptch+/- p53-/- medulloblastoma cells assessed as body weight loss at 25 to 50 mg/kg, ip bid for 15 consecutive days; format: organism-based; conditions: in vivo
How it was run: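 Body weight of nude mice (n = 5) carrying medulloblastoma allografts was followed during 15 days of twice-daily ip dosing in 0.5% methylcellulose/0.2% Tween-80 suspension. Data given as mean ± SD.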

Medulloblastoma cell = assay: Antiproliferative activity against mouse Ptch+/- p53-/- medulloblastoma cells assessed as reduction in cell proliferation up to 30 uM after 72 hrs by MTS assay; format: functional, cell-based
How it was run: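 Tumor cells obtained from ptch+/−;p53−/− medulloblastoma allografts by mechanical mincing and collagenase digestion. Cultured in Neurobasal A with B-27, EGF 20 ng/mL, bFGF 20 ng/mL, nonessential amino acids and N-acetylcysteine 60 μg/mL. Exposed to compounds for 72 h, then proliferation read by MTS assay. Data given as mean ± SD.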

Mus musculus [19] = organism: Mus musculus; assay: Inhibition of hedgehog signaling pathway in mouse NIH/3T3 cells assessed as downregulation of Shh-induced Gli1 mRNA expression levels at 100 nM after 36 hrs by RT-qPCR analysis; format: cell-based
How it was run: (§6)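 NIH-3T3 or C3H10T1/2 cells treated as indicated for 36 h, then collected for RT-qPCR of Gli1 and ptch1 mRNA. Data given as mean ± SD.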

Mus musculus [20] = organism: Mus musculus; assay: Inhibition of hedgehog signaling pathway in mouse C3H10T1/2 cells assessed as downregulation of Shh-induced ptch1 mRNA expression levels at 100 nM after 36 hrs by RT-qPCR analysis; format: cell-based; how it was run: as §6
Mus musculus [21] = organism: Mus musculus; assay: Inhibition of hedgehog signaling pathway in mouse NIH/3T3 cells harboring sufu shRNA assessed as downregulation of Gli1 mRNA expression at 100 nM by RT-qPCR analysis; format: cell-based
Mus musculus [22] = organism: Mus musculus; assay: Inhibition of hedgehog signaling pathway in mouse C3H10T1/2 cells assessed as downregulation of Shh-induced Gli1 mRNA expression levels at 100 nM after 36 hrs by RT-qPCR analysis; format: cell-based; how it was run: as §6
Mus musculus [23] = organism: Mus musculus; assay: Inhibition of hedgehog signaling pathway in mouse NIH/3T3 cells assessed as downregulation of Shh-induced ptch1 mRNA expression levels at 100 nM after 36 hrs by RT-qPCR analysis; format: cell-based; how it was run: as §6
Mus musculus [24] = organism: Mus musculus; assay: Inhibition of hedgehog signaling pathway in mouse Shh Light2 cells harboring Gli1 plasmid assessed as reduction in Gli1-mediated transcriptional activity at 100 nM by luciferase reporter gene assay; format: cell-based
Mus musculus [25] = organism: Mus musculus; assay: Inhibition of hedgehog signaling pathway in mouse Shh Light2 cells harboring Gli2 plasmid assessed as reduction in Gli2-mediated transcriptional activity at 100 nM by luciferase reporter gene assay; format: cell-based
Mus musculus [26] = organism: Mus musculus; assay: Inhibition of hedgehog signaling pathway in mouse NIH/3T3 cells harboring sufu shRNA assessed as downregulation of ptch1 mRNA expression at 100 nM by RT-qPCR analysis; format: cell-based

| Structure (SMILES) | IC50 [2] [nM] | inhibition (Mus musculus [4]) [%] | further results |
| --- | --- | --- | --- |
| C[C@H](CO)N1C[C@H](C)[C@H](CN(C)S(=O)(=O)c2ccc(Cl)cc2Cl)Oc2c(NC(=O)C3CC3)cccc2C1=O | 383 | 67 | inhibition (Mus musculus [1]): inactive; EC50 [3]: 60 nM; inhibition (Mus musculus [5]): inactive |
| Cc1ccc(S(=O)(=O)/C=C/C#N)cc1 | – | – | inhibition (Homo sapiens [6]): Active |
| Cc1sc2c(c1C)C(c1ccc(Cl)cc1)=N[C@@H](CC(=O)OC(C)(C)C)c1nnc(C)n1-2 | – | – | inhibition (Mus musculus [7]): Active; inhibition (Mus musculus [8]): Active |
| O=S(=O)(NCCNC/C=C/c1ccc(Br)cc1)c1cccc2cnccc12 | – | – | inhibition (Homo sapiens [9]): Active |
| COc1ccc(CN2C[C@@H]3CN(S(=O)(=O)c4ccn(C)n4)CC[C@@H]3Oc3c(NC(=O)C4CC4)cccc3C2=O)cc1 (racemic) | 145 | 87 | – |
| COc1ccc(CN2CC3CN(S(=O)(=O)c4ccc(Cl)cc4Cl)CCC3Oc3c(NC(=O)C4CC4)cccc3C2=O)cc1 (racemic) | 33 | 107 | – |
| COc1ccc(CN2C[C@@H]3CCN(S(=O)(=O)c4ccc(Cl)cc4)C[C@@H]3Oc3ccc(NC(=O)C4CC4)cc3CC2=O)cc1 (racemic) | 502 | 60 | – |
| COc1ccc(CN2C[C@@H]3CCN(C(=O)Nc4ccc(C(F)(F)F)cc4)C[C@@H]3Oc3c(NC(=O)C4CC4)cccc3C2=O)cc1 (racemic) | 292 | 100 | – |
| COc1ccc(CN2C[C@@H]3CN(S(=O)(=O)c4ccc(Cl)cc4)CC[C@@H]3Oc3ccc(NC(=O)C4CC4)cc3CC2=O)cc1 (racemic) | > 1000 | 36 | – |
| COc1ccc(CN2C[C@@H]3CN(S(=O)(=O)c4ccc(Cl)s4)CC[C@@H]3Oc3c(NC(=O)C4CC4)cccc3C2=O)cc1 (racemic) | 46 | 108 | – |
| COc1ccc(CN2C[C@@H]3CN(S(=O)(=O)c4ccc(Cl)cc4)CC[C@@H]3Oc3c(NC(=O)C4CC4)cccc3C2=O)cc1 (racemic) | 23 | – | IC50 (KB): > 20000 nM; IC50 [10]: 24.9 nM; IC50 [11]: 39.8 nM; inhibition in vivo at 50 mg/kg [12]: 73.4%; IC50 [13]: 29.9 nM; IC50 [14]: 23 nM; inhibition in vivo at 25 mg/kg [15]: 57.5%; IC50 [16]: 37.5 nM; IC50 [17]: 35.7 nM; Activity (Mus musculus [18]): Non-Toxic |
| COc1ccc(CN2CC3CN(C(=O)Nc4ccc(C(F)(F)F)cc4)CCC3Oc3c(NC(=O)C4CC4)cccc3C2=O)cc1 (racemic) | > 1000 | 68 | – |
| COc1ccc(CN2CC3CN(S(=O)(=O)c4ccc(NC(C)=O)cc4)CCC3Oc3c(NC(=O)C4CC4)cccc3C2=O)cc1 (racemic) | 773 | 82 | – |
| COc1ccc(CN2C[C@@H]3CCN(S(=O)(=O)c4ccn(C)n4)C[C@@H]3Oc3ccc(NC(=O)C4CC4)cc3CC2=O)cc1 (racemic) | > 1000 | 16 | – |
| COc1ccc(CN2C[C@@H]3CCN(C(=O)c4ccc(Cl)cc4)C[C@@H]3Oc3c(NC(=O)C4CC4)cccc3C2=O)cc1 (racemic) | > 1000 | 22 | – |
| COc1ccc(CN2C[C@@H]3CCN(S(=O)(=O)c4ccn(C)n4)C[C@@H]3Oc3c(NC(=O)C4CC4)cccc3C2=O)cc1 (racemic) | 94 | 74 | – |
| COc1ccc(CN2C[C@@H]3CN(S(=O)(=O)c4ccc(Cl)s4)CC[C@@H]3Oc3ccc(NC(=O)C4CC4)cc3CC2=O)cc1 (racemic) | 1620 | 65 | – |
| COc1ccc(CN2C[C@@H]3CCN(C(=O)Nc4ccc(F)cc4F)C[C@@H]3Oc3c(NC(=O)C4CC4)cccc3C2=O)cc1 (racemic) | 26 | 100 | – |
| COc1ccc(CN2CC3CN(C(=O)Nc4ccc(F)cc4F)CCC3Oc3c(NC(=O)C4CC4)cccc3C2=O)cc1 (racemic) | 540 | 87 | – |
| CS(=O)(=O)c1ccc(C(=O)Nc2ccc(Cl)c(-c3ccccn3)c2)c(Cl)c1 [VISMODEGIB] | 39 | 93 | inhibition (Medulloblastoma cell): Active; inhibition (Mus musculus [19]): Active; inhibition (Mus musculus [20]): Active; inhibition (Mus musculus [21]): inactive; inhibition (Mus musculus [22]): Active; inhibition (Mus musculus [23]): Active; inhibition (Mus musculus [24]): inactive; inhibition (Mus musculus [25]): inactive; inhibition (Mus musculus [26]): inactive |
